High-throughput results as filed in PubChem BioAssay.
Only some compounds are listed: those with a hit (about 3% of all), similar ones and a draw of the others.
C2C12 statin = suppressors of simvastatin-induced myotoxicity in C2C12 myotubes; ATP luminescence, 48 h; scaled: DMSO 0, geranylgeraniol control 100; rescue of ATP level, % at 7.49 µM; hit rate 0.78% among 330,000; AID 602340;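 active = mean ATP rescue above about 67%, or every replicate alone reaching that limit, limit read from the data, passing the limit was not always enough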;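 note: myotubes were challenged with 10 µM simvastatin during compound exposure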
S100A4 MyoIIA = S100A4-myosin IIA interaction inhibition; AID 652163; S100A4/TAMRA-MyoIIA peptide fluorescence polarization; inhibition, % at 10.7 µM; P26447; hit rate 0.14% among 360,000;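 active = mean inhibition of at least 70% across replicates, with every replicate also reaching that level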
Target sequence (P26447 whole entry, looked up): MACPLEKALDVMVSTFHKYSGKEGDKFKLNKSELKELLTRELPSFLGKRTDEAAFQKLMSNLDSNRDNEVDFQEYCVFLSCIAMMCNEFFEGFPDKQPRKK
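Test system: S100A4 monomer protein; Medium: HEPES pH 7.2 with CaCl2, KCl, NaCl, DTT, Triton; Probe or stimulus: TAMRA-labelled myosin IIA heavy-chain peptide probe, 5 nM; Doses: one dose per compound; Times: polarization read 5 min after assay mix addition, stable 5–60 min; Benchmarks: neutral control DMSO, positive control TFP.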
PGC1a acetyl inh = PGC1a acetylation modulation, inhibitor mode. inhibition, % at 15.6 µM. U2OS PGC1a acetylation, AlphaScreen anti-acetyl-lysine; with virally co-expressed GCN5 acetyltransferase. hit rate 0.17% among 350,000;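 active = every replicate shows inhibition of at least 40%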
rRNA inh HTS = inhibitors of bacterial rRNA selective over humanized ribosomes; E. coli WT GFP vs humanized-ribosome RFP mutants, fluorescence, 24 h; stronger effect = lower value; DMSO median 0, no signal -100; GFP signal change (wild-type ribosome), % (no concentration beside the values); hit rate 1.6% among 350,000;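 active = significant combined selectivity score with lowered wild-type GFP, culture density cut under 30%, mutant RFP and density less affected; inactive = any of these conditions unmet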
Cneo AK release = Cryptococcus neoformans lysis via adenylate kinase release | C. neoformans lysis, adenylate kinase release luminescence, 4 h; normalised: neutral wells 0, clomiphene wells 100 | lysis activity, % at 15 µM | hit rate 0.2% among 360,000 | AID 651654;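 active = mean lysis activity across replicates of at least 80%, whatever share of replicates individually reach that level; inactive = mean lysis activity below 80%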
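read-out = cell lysis signal | test system = log-phase Cryptococcus neoformans yeast cells | input = cells at 5 × 10^6 per mL | medium = fresh YPD growth medium | signal = luminescent adenylate kinase detection reagent | timing = 4 h at 37 °C static, read 1 h later | dosing = single dose | controls = Clomiphene as positive lysis control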
SIRT5 inh = inhibitors of human sirtuin-5 desuccinylase. Q9NXA8. Purified SirT5, succinyl-peptide AMC, trypsin-coupled fluorescence. inhibition, % at 15 µM. hit rate 1.1% among 330,000. AID 652115; in the data active = inhibition above about 15%
Target sequence (Q9NXA8 whole entry, looked up): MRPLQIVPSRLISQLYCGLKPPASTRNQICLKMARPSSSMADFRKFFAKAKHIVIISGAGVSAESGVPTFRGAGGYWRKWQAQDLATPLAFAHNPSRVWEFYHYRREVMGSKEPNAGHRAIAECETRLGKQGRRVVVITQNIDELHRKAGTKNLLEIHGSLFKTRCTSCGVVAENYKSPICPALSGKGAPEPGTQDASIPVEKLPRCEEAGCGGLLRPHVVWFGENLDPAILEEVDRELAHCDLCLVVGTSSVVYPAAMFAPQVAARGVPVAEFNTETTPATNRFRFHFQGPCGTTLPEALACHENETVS
Of the large screens only hits and unclear results are named; the others gave an inactive call; ! = not confirmed by another sample.

CCOC(=O)c1nn(-c2cccc(OC)c2)c(-c2ccccc2)c1C(=O)c1ccccc1	none (no result: PGC1a acetyl inh)
COc1ccc([C@@H]2CC=C(C(=O)O)[C@H](c3cccc(Cl)c3)N2S(=O)(=O)c2ccc(Cl)cc2)cc1	none (no result: PGC1a acetyl inh, SIRT5 inh)
O=C(Nc1ccc(OCC(=O)N2CCC(Cc3ccccc3)CC2)cc1)c1ccco1	none (no result: S100A4 MyoIIA, rRNA inh HTS, SIRT5 inh)
CC(C)CC#Cc1ccc([C@@H]2[C@@H](CO)N3C(=O)CN(C(=O)NC(C)C)C[C@@H]23)cc1	none (no result: C2C12 statin, S100A4 MyoIIA, PGC1a acetyl inh, Cneo AK release, SIRT5 inh)
O=C(CCc1ccccc1)Nc1sc2c(c1C(=O)O)CCCC2	rRNA inh HTS -32 (no result: C2C12 statin)
Cc1cccc(NC(=O)c2cc(Cl)nc3ccccc23)c1	C2C12 statin 93.0 (no result: S100A4 MyoIIA, rRNA inh HTS, SIRT5 inh)
CC(C)(C)c1ccc(CCC2OCC(C[N+]3(C)CCOCC3)O2)cc1 (centres undefined)	PGC1a acetyl inh 73 (no result: C2C12 statin)
O=C(Cc1ccccc1)N1C[C@@H]2[C@H](c3ccccc31)[C@H](CO)N2C(=O)C1CC1	none
CC(C)NC(=O)Nc1ccc2c(c1)C(=O)N([C@@H](C)CO)C[C@H](C)[C@@H](CN(C)C(=O)CCC(F)(F)F)OCCCC[C@H](C)O2	Cneo AK release 96 (no result: C2C12 statin)
CN(C)CC1CC/C(=C\c2ccc(O)cc2)C1=O (centres undefined)	rRNA inh HTS -31 (no result: C2C12 statin, PGC1a acetyl inh, Cneo AK release)
C[C@H]1CN([C@@H](C)CO)S(=O)(=O)c2ccc(C#Cc3ccncc3)cc2O[C@H]1CN(C)C(=O)C1CCOCC1	none
C[C@@H]1CN([C@H](C)CO)C(=O)c2cc(NS(=O)(=O)c3ccccc3)ccc2O[C@@H](C)CCCCO[C@@H]1CN(C)Cc1ccc(Cl)c(Cl)c1	SIRT5 inh 15! (no result: C2C12 statin)
Cc1ccc(-n2c(-c3ccccc3)c[n+]3c2CCc2ccccc2-3)c(C)c1	rRNA inh HTS -53 (no result: C2C12 statin, PGC1a acetyl inh, Cneo AK release)
Cc1csc2ncc(C(=O)N3c4ccccc4CC3C)c(=O)n12 (centres undefined)	SIRT5 inh 16.4
Cn1c(C(=O)N2CCCC(C(=O)O)C2)cc2sccc21 (centres undefined)	C2C12 statin 96 (no result: S100A4 MyoIIA, rRNA inh HTS, SIRT5 inh)
C[C@@H]1CN([C@H](C)CO)S(=O)(=O)c2ccc(C#CC3CC3)cc2O[C@H]1CN(C)Cc1cncnc1	none (no result: S100A4 MyoIIA, Cneo AK release, SIRT5 inh)
O=C(NC1CCCCC1)N[C@H]1C=C[C@@H](CC(=O)N2CCOCC2)O[C@H]1CO	Cneo AK release 104
C[C@H](CO)N1C[C@H](C)[C@H](CN(C)Cc2ccccc2)Oc2c(NS(=O)(=O)c3ccc(Cl)cc3)cccc2C1=O	none
C[C@H]1CN([C@@H](C)CO)C(=O)CCCn2cc(nn2)CO[C@H]1CN(C)S(=O)(=O)c1ccc(F)cc1	none
Cc1cc(-c2onc(C)c2C(=O)O)no1	none
C[C@H]1CN([C@@H](C)CO)C(=O)Cc2cc(NS(=O)(=O)c3ccccc3)ccc2O[C@H]1CN(C)Cc1ccc(C(=O)O)cc1	none (no result: Cneo AK release)
COc1ccccc1N1CCN(CC(=O)Nc2c(C)n(C)n(-c3ccccc3)c2=O)CC1	SIRT5 inh 29
c1ccc2c(c1)ncn2-c1ncnc2sc3c(c12)CCCC3	none (no result: S100A4 MyoIIA, rRNA inh HTS, SIRT5 inh)
COc1ccccc1C#Cc1ccc([C@H]2[C@H]3CN(C(=O)C4CC4)CCCCN3[C@H]2CO)cc1	none (no result: C2C12 statin, rRNA inh HTS)
CCN(CC)S(=O)(=O)c1cccc(C(=O)N[C@H](C(=O)NC2=NCCS2)C(C)C)c1	none (no result: C2C12 statin, Cneo AK release)
CN1C(=O)c2cc(NS(C)(=O)=O)ccc2OC[C@@H]2O[C@@H](CC(=O)NCc3ccc(-c4ccccc4)cc3)CC[C@@H]21	SIRT5 inh 15.3 (no result: PGC1a acetyl inh)
C/C(=N\S(=O)(=O)c1ccc(C)cc1)N1CCN(S(=O)(=O)c2ccccc2)C1C(C)C (centres undefined)	rRNA inh HTS -27
Cc1ccc(C(=O)Nc2scc(-c3ccccc3)c2C(=O)O)o1	rRNA inh HTS -34 (no result: C2C12 statin, PGC1a acetyl inh, Cneo AK release)
CCC(=O)N[C@H]1C[C@@H]2O[C@@H](CO)CC[C@@H]2O[C@@H]1CCc1ccc(C#CCc2ccccc2)cc1	none (no result: C2C12 statin, rRNA inh HTS, Cneo AK release)
Cc1ccc(S(=O)(=O)Nc2ccc3cn[nH]c3c2)cc1	none
CCS(=O)(=O)N1CC(=O)N2[C@@H](CO)[C@H](c3ccc(C#CC4CCCCC4)cc3)[C@@H]2C1	none (no result: C2C12 statin, Cneo AK release)
COC(=O)c1ccccc1OCCOCCOc1cccc2ccc(C)nc12	rRNA inh HTS -28 (no result: C2C12 statin, PGC1a acetyl inh)
O=C(/C=C/Nc1ccc(Oc2ccccc2)cc1)c1ccco1	rRNA inh HTS -25 (no result: C2C12 statin, Cneo AK release)
C[C@H](CO)N1C[C@H](C)[C@H](CN(C)C(=O)Cc2ccccc2)Oc2ncc(-c3cncnc3)cc2C1=O	none
Cc1noc(C)c1NC(=O)Nc1ccc2c(c1)C(=O)N([C@@H](C)CO)C[C@H](C)[C@@H](CN(C)C(=O)Nc1cccc3ccccc13)OCCCC[C@@H](C)O2	none (no result: C2C12 statin, S100A4 MyoIIA, SIRT5 inh)
C#CCNC(=O)C1=C[C@H](c2ccc(C#C)cc2)C[C@H](OCCCCO)O1	none (no result: C2C12 statin, rRNA inh HTS)
COc1ccc(NC(=O)Nc2ccc3c(c2)C(=O)N([C@H](C)CO)C[C@@H](C)[C@@H](CN(C)Cc2ccc(C(=O)O)cc2)OCCCC[C@@H](C)O3)cc1	none (no result: C2C12 statin)
COc1ccccc1CNC(=O)C[C@H]1C[C@@H]2c3cc(NC(=O)C4CCOCC4)ccc3O[C@@H]2[C@@H](CO)O1	none
CC(C)c1ccc(/C=C/C(=O)N2CCCCCC2)cc1	rRNA inh HTS -25.9 (no result: C2C12 statin, PGC1a acetyl inh, Cneo AK release)
COCC#Cc1ccc2c(c1)O[C@H](CN(C)S(=O)(=O)c1ccc(OC)cc1)[C@@H](C)CN([C@H](C)CO)S2(=O)=O	none
COCC(=O)N1CCCCN2[C@H](CO)[C@@H](c3ccc(C#Cc4ccccc4)cc3)[C@@H]2C1	none
Cc1ccc(S(=O)(=O)Nc2ccc3c(c2)C(=O)N([C@@H](C)CO)C[C@@H](C)[C@@H](CN(C)S(=O)(=O)c2cccs2)O3)cc1	none
CC(C)CC#Cc1ccc2c(c1)O[C@H](CN(C)C(=O)CN(C)C)[C@@H](C)CN([C@@H](C)CO)S2(=O)=O	none
C[C@@H]1CN([C@@H](C)CO)C(=O)c2cccc(NC(=O)c3ccncc3)c2O[C@H]1CN(C)C	none
O=C(Cc1ccncc1)NCC[C@@H]1CC[C@@H](NC(=O)C2CCCCC2)[C@H](CO)O1	none
O=C(CCCn1c(SCc2cc(=O)n3cc(Cl)ccc3n2)nc2ccccc2c1=O)NCC1CCCO1 (centres undefined)	none (no result: C2C12 statin)
Cc1cccc(S(=O)(=O)N(C)C[C@H]2OCc3ccccc3-c3c(n(C)c4ccccc34)C(=O)N([C@H](C)CO)C[C@@H]2C)c1	none (no result: C2C12 statin)
CCCCn1c(CCc2ccccc2)nc2cc3[nH]c(=O)c(C(C)C)nc3cc21	C2C12 statin 119
O=C(C1=C[C@H](C2CCCCC2)C[C@H](OCc2ccc(CO)cc2)O1)N1CCCC1	none (no result: C2C12 statin, rRNA inh HTS)
O=C1C(=C(c2ccccc2)N2CCOCC2)Cc2ccccc21	rRNA inh HTS -22 (no result: C2C12 statin, PGC1a acetyl inh, Cneo AK release, SIRT5 inh)
O=C(c1ccccc1)N1CCN(C(=O)N2CCOCC2)CC1	none (no result: C2C12 statin, S100A4 MyoIIA, rRNA inh HTS, SIRT5 inh)
Cc1ccc2c(c1)Sc1c(ccc3ccccc13)N2	rRNA inh HTS -27
